High-throughput results (PubChem BioAssay)
Sampled rows, rich in hits. Any-hit rate of the full collection: about 2%.
ASAP1 inh = inhibitors of human ASAP1 ArfGAP activity, primary screen, biochemical, fluorescence polarization | ASAP1-stimulated ARF1 GTP hydrolysis, GDP FP detection | inhibition, % at 16.5 µM | actives 0.19% (n = 360,000); in the data active means inhibition above about 25%
TDP2 absorb = human TDP2 enzyme inhibitors, primary screen, biochemical, epi absorbance, recombinant enzyme; inhibition, % at 12.8 µM; Tyrosyl-DNA phosphodiesterase 2 (Homo sapiens), O95551; actives 0.34% (n = 370,000); T5PNP hydrolysis, p-nitrophenol absorbance 415 nm;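 active means inhibition above the mean of all tested compounds plus 3 SD, set per campaign, cut at about 25% in these data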
Target sequence (O95551 whole entry, looked up): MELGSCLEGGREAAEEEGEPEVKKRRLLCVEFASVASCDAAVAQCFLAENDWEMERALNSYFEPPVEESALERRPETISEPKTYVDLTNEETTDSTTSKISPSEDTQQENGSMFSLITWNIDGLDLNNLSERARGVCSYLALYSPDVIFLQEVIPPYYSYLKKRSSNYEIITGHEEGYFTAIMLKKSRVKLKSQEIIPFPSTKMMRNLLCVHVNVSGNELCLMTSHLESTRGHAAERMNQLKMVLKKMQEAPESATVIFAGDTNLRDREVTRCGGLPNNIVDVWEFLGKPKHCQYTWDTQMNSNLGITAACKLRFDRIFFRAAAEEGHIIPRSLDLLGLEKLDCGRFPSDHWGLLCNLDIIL
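Test system: human TDP2 enzyme; Input: 120 nM TDP2 per well; Buffer or medium: Mg2+-containing Tris-HCl buffer, pH 7.5; Reagent: 5 mM T5PNP; Dosing: 12.8 µM single point, 1% DMSO; Incubation: reaction 2 h, 37 °C; Detection: p-Nitrophenol epi absorbance; Read-out: % inhibition relative to enzyme-containing and enzyme-free wells; Replicates: single well per compound.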
LEDGF integ inh = blockers of LEDGF/p75-dependent integrase strand transfer – biochemical, TR-FRET, high throughput, primary screen; inhibition, % at 3.7 µM; TR-FRET IN-LEDGF/p75 DNA integration, Eu/Cy5; AID 743269, 2014; HIV-1 integrase (with human LEDGF/p75); actives 0.64% (n = 370,000);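 active means inhibition above the screen-wide mean plus 3 SD, cut at about 13% in these data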;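 further: signal is the Cy5 over europium emission ratio at 671 and 618 nm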
MBD2 inh = inhibitors of MBD2 binding to methylated DNA, primary screen, biochemical, TR-FRET, DNA-binding domain, human. inhibition, % at 4.4 µM. AID 686964, 2013. actives 0.31% (n = 370,000). MBD2 binding to methylated oligonucleotide. Methyl-CpG-binding domain protein 2 (Homo sapiens), Q9UBB5; in the data active means inhibition above about 13%
ARFGAP1 inh = inhibitors of rat ARFGAP1 GAP activity, primary screen, biochemical, fluorescence polarization, GDP tracer; Arfgap1-stimulated ARF1 GTP hydrolysis, GDP FP detection; inhibition, % at 16.5 µM; actives 0.26% (n = 360,000); ADP-ribosylation factor GTPase-activating protein 1 (Rattus norvegicus), Q62848; AID 651572, 2012;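 active means inhibition above a per-plate limit, mean inhibition of low control wells plus 3 SD, cut at about 25% in these data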
Target sequence (Q62848 1-136 limits assumed): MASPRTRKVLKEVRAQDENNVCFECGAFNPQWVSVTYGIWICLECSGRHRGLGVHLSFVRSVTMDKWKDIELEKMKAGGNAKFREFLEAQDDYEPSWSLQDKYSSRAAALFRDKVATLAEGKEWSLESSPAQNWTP
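Material – truncated rat Arfgap1 GAP domain · Buffer or medium – HEPES-based buffer, pH 7.5 · Reagent – human ARF1(Δ1-17)-GTP substrate · Dosing – 16.5 µM single point, 1.26% DMSO · Schedule – GTP hydrolysis reaction 2 h at 25 °C · Technique – GDP detection by fluorescence polarization · Benchmarks – No-Arfgap1 wells (100%) versus DMSO full-reaction wells (0%) · Repeats – single replicate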
UHRF1 MBD2 ctr = UHRF1 methylated DNA binding inhibitors, primary screen, counter-screen for MBD2 inhibitor project, biochemical, TR-FRET, human UHRF1, single concentration; E3 ubiquitin-protein ligase UHRF1 (Homo sapiens), Q96T88; UHRF1 binding to methylated oligo; inhibition, % at 4.4 µM; actives 0.75% (n = 370,000); in the data active means inhibition above about 21%;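 further: UHRF1 SRA domain binding a hemimethylated CpG hairpin DNA probe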
IN multimer up = HIV-1 IN multimer formation enhancers, counter-screen for LEDGF/p75 integration inhibitor project, biochemical, TR-FRET; shares compounds with LEDGF integ inh; TR-FRET HIV-1 integrase multimerization; activation, % at 7.7 µM; actives 17% (n = 2,000); AID 1053131, 2014; in the data active means activation above about 8.9%
TR-FRET interf = TR-FRET optical interference artefacts, confirmation, artefact control for LEDGF/p75-dependent integration inhibitor project, biochemical, HIV-1 IN multimerization; shares compounds with LEDGF integ inh; TR-FRET optical interference counterscreen; inhibition, % at 7.7 µM; 2,000 tested, under 10 active;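 active means inhibition above the mean over all tested compounds plus 3 SD, which no compound reached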
LEDGF integ conf = inhibitors of HIV-1 IN-LEDGF/p75 DNA integration, confirmation, biochemical, TR-FRET; shares compounds with LEDGF integ inh; TR-FRET LEDGF/p75-dependent HIV-1 integration; inhibition, % at 3.7 µM; actives 36% (n = 2,000); AID 1053136, 2014; in the data active means inhibition above about 14%
Of the large screens only hits and unclear results are named; the others gave an inactive call (follow-up assays come after a bar, where shown).

CC(C(=O)N(C)C1CCS(=O)(=O)C1)N1C(=O)/C(=C/c2ccco2)SC1=S (centres undefined)	LEDGF integ inh 30 | IN multimer up inactive | TR-FRET interf inactive | LEDGF integ conf 15
O=C(Nc1cccs1)Nc1ccccc1Cl	LEDGF integ inh 14.7 | IN multimer up inactive | TR-FRET interf inactive | LEDGF integ conf inactive
CCc1ccccc1NC(=O)CSc1nc2ccccc2n1CC(=O)N1CCCC1	none
Cc1cccc2cc(CN(Cc3ccc(F)cc3)C(=O)N3CCOCC3)c(=O)[nH]c12	LEDGF integ inh 14 | IN multimer up inactive | TR-FRET interf inactive | LEDGF integ conf inactive
COC(=O)[C@]1(C)N[C@H](CN(C)S(=O)(=O)c2ccc(OC(F)(F)F)cc2)[C@@H]2C(=O)N(Cc3ccccc3)C(=O)[C@@H]21	LEDGF integ inh 14.8 | IN multimer up inactive | TR-FRET interf inactive | LEDGF integ conf inactive
Cc1coc2c1c(C)cc1oc(=O)c(Cc3ccccc3)c(C)c12	LEDGF integ inh 14.9 | IN multimer up inactive | TR-FRET interf inactive | LEDGF integ conf inactive
COc1ccc(-n2c(C)cc(/C=C/c3nc(O)c([N+](=O)[O-])c(=O)[nH]3)c2C)cc1	none
COc1cccc(C(=O)Nc2nc(-c3ccccc3)c(-c3ccccc3)o2)c1	LEDGF integ inh 14 | IN multimer up inactive | TR-FRET interf inactive | LEDGF integ conf 19
COCCN=c1scc(-c2ccco2)n1/N=C/c1ccc(O)c(O)c1O	LEDGF integ inh 45 | IN multimer up 16 | TR-FRET interf inactive | LEDGF integ conf 53
O=C(/C=C/c1ccc([N+](=O)[O-])cc1)/C=C/c1ccco1	LEDGF integ inh 22 | IN multimer up inactive | TR-FRET interf inactive | LEDGF integ conf 47
COc1ccccc1Cc1c(C2CCCCC2)nc2ccc(C)cn12	none
CCS(=O)(=O)Nc1ccc2c(c1)C(=O)N(C)[C@@H]1CC[C@H](CC(=O)NCCOC)O[C@H]1CO2	none (no result: ASAP1 inh, ARFGAP1 inh)
CCCCn1c(=O)[nH]c2nc3cc(N)ccc3nc2c1=O	LEDGF integ inh 16.9 | IN multimer up inactive | TR-FRET interf inactive | LEDGF integ conf inactive
Cc1ccc(/C=C/C(=O)Nc2cccc3cccnc23)o1	LEDGF integ inh 14.4 | IN multimer up inactive | TR-FRET interf inactive | LEDGF integ conf inactive
O=C(NCC1CCN(C(=O)C(=O)c2cccs2)CC1)c1ccc2c(c1)OCO2	none
O=[N+]([O-])c1ccc(/C=[N+](\[O-])[C@@H]2CCCC[C@@H]2/[N+]([O-])=C/c2ccc([N+](=O)[O-])o2)o1	LEDGF integ inh 18.6 | IN multimer up inactive | TR-FRET interf inactive | LEDGF integ conf 33.6
Cc1ccc(/C=C2\SC(=S)N(NS(=O)(=O)c3ccc(C)cc3)C2=O)cc1	none
CCn1c2ccccc2c2cc(NC(=O)CSc3nnc(-c4ccccc4)n3Cc3ccco3)ccc21	none (no result: ASAP1 inh, ARFGAP1 inh)
CCOC(=O)c1c(C)oc2c1C(=O)c1ccccc1C2=O	none
O=C(C=C1SCCS1)/C=C/c1ccco1	LEDGF integ inh 14 | IN multimer up inactive | TR-FRET interf inactive | LEDGF integ conf 35
CCOC(=O)c1c2ccc(OCC(=O)NN)cc2n2ccccc12	LEDGF integ inh 23 | IN multimer up inactive | TR-FRET interf inactive | LEDGF integ conf inactive
O=C(Nc1ccc(F)cc1)OCc1cn(Cc2cccc(F)c2)nn1	none (no result: ASAP1 inh, ARFGAP1 inh)
CCOC(=O)c1[nH]c2ccc(OC)cc2c1NC(=O)c1nonc1C	none
COC(=O)[C@]12C[C@H](CC(=O)NCCCCc3ccccc3)C(=O)N(Cc3ccc(Cl)cc3Cl)C1=C[C@H](C1CCCC1)O[C@@H]2C	none (no result: ASAP1 inh, ARFGAP1 inh)
CCCN(CC1CC1)c1c2c(nc3ncnn13)CCCC2	none (no result: ASAP1 inh, ARFGAP1 inh)
COC(=O)c1cc(S(=O)(=O)N2CCCC2)c(Cl)cc1Cl	LEDGF integ inh 61 | IN multimer up inactive | TR-FRET interf inactive | LEDGF integ conf inactive
COc1ccccc1S(=O)(=O)N(C)C[C@H]1OCc2cnnn2CCCC(=O)N([C@@H](C)CO)C[C@@H]1C	LEDGF integ inh 53 | IN multimer up inactive | TR-FRET interf inactive | LEDGF integ conf inactive
Cc1ccc(C2CC(=O)N3CN(c4ccc(Br)cc4)CSC3=C2C#N)o1 (centres undefined)	LEDGF integ inh 42.8, UHRF1 MBD2 ctr 41.3 | IN multimer up inactive | TR-FRET interf inactive | LEDGF integ conf 39.8
Cc1cc(N2CCN(C(=O)Oc3ccc(C(F)(F)F)cc3)CC2)c2ccccc2n1	none (no result: ASAP1 inh, ARFGAP1 inh)
C[C@@H]1CN([C@@H](C)CO)C(=O)c2cccc(NC(=O)Nc3cccc4ccccc34)c2O[C@H]1CN(C)S(=O)(=O)c1ccc(Cl)cc1	none (no result: ASAP1 inh, ARFGAP1 inh)
Nc1c(O)cccc1C(=O)O	LEDGF integ inh 38 | IN multimer up inactive | TR-FRET interf inactive | LEDGF integ conf 21
Cc1cc(O)c(Oc2cc(C)cc(O)c2O)c(O)c1	LEDGF integ inh 34.8 | IN multimer up inactive | TR-FRET interf inactive | LEDGF integ conf 33.4
COC(=O)c1cc(NS(=O)(=O)c2ccc(N3CCOCC3)c(N)c2)cc(C(=O)OC)c1	LEDGF integ inh 14.4 | IN multimer up inactive | TR-FRET interf inactive | LEDGF integ conf inactive
